Measured values reported in ChEMBL document CHEMBL4513216, “Probing the Open Global Health Chemical Diversity Library for Multistage-Active Starting Points for Next-Generation Antimalarials” (ACS Infect Dis, 2020).

Experiment: Toxicity liver stage against HepG2, at 10uM
Format: cell-based
Design: test concentration 10 uM, cell line HepG2-A16-CD81EGFP
Settings: human, HepG2-A16-CD81EGFP cells; read-out: INHIBITION
Summary of the method: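 Uninfected HepG2-A16-CD81EGFP cells, 3 × 10^3 per well, 1536-well, plated on prespotted compound at 10 μM final, parasite-free screening media added to match infected plates; puromycin 10 μM positive, DMSO 0.5% negative; run in parallel with 48 h PbLuc assay at 37 °C, 5% CO2; viability by CellTiter-Glo luminescence, normalized to controls.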

Compound	cytotoxicity at 10 µM [%]
COc1ccc(F)cc1C(=O)C1CCCN(Cc2cnc(C)s2)C1 (centres undefined)	6.26
O=C(c1ccc2c(c1)OCO2)N1CCN2C(=O)NC[C@H]2C1	2.02
CC(C)COC(=O)N1CC(=O)N(Cc2ccco2)CC(O)C1 (centres undefined)	-1.7
CCN1CC(O)CN(C(=O)c2ccc(SC)cc2)CC1=O (centres undefined)	6.88
CC(C)C[C@H](NC(=O)Nc1ccc(F)c(Cl)c1)C(=O)O	-43
N#Cc1nc(COc2ccc3c(c2)OCO3)oc1NC1CC1	-43
NC(=O)N1CC[C@H](O)[C@@H]1Cc1ccccc1	3.32
CCO[C@@H]1CC[C@H]2[C@H]1OCCN2C(=O)c1ccc(C)o1	-149
Cc1cc2nc(SCC(=O)N3CCOCC3)n(C(C)C)c(=O)c2[nH]1	11
COc1cccc(C(=O)Oc2cc(=O)n3cccc(C)c3n2)c1	6.36
O=c1[nH]nc2c(N3CCCCCC3)nccn12	10.5
Cn1cc2c(n1)C(CNC(=O)Cc1ccsc1)OCC2 (centres undefined)	0.175
O=C(NCCCN1CCOCC1)c1ccn(COc2ccc(Br)cc2)n1	5.39
Cc1cc(N2CCC(Cc3ccccc3)CC2)ncn1	3.51
Cc1cc(C(F)(F)F)nn1C(C)C(=O)Nc1ccc(Cl)cn1 (centres undefined)	11.6
CC(C)(C)NC(=O)CCn1ncc2c(Cl)cccc21	7.25
CN1CCCCC[C@@H]2[C@@H]1[C@H](c1ccccc1)CN2C(=O)c1cccnc1	-24.4
CN1CCCC[C@@H]2[C@H]1[C@@H](c1ccccc1)CCN2C(=O)c1cccnc1	-21.2
Cc1cc(C)nc(Nc2cccc(C3CCCN(CC4CC4)C3)n2)n1 (centres undefined)	-11.3
COCC(=O)N1CCc2nc(-c3cnccn3)nc(O)c2C1	27.7
CS(=O)(=O)N1CCC(C(=O)NC(Cc2ccsc2)c2cccnc2)CC1 (centres undefined)	-12.5
O=C(N[C@@H]1CN(Cc2cccc(F)c2)C[C@H]1O)c1cscn1	-4.66

Compound	cytotoxicity at 10 µM [%]
CC(=O)N1CC(Cc2nccc3ccn(C)c23)C1	0.668
COc1ccccc1C(=O)N1CC(Cc2nccc3ccn(C)c23)C1	-0.619
O=C(NC1CC1)C1CCc2nnc(-c3cccnc3)n21 (centres undefined)	8.96
Cn1nc(C2CCNC2)c2c(C(=O)NCC(F)(F)F)cc(C3CC3)nc21 (centres undefined)	8.41
COc1ccc(NC(=O)Cc2c(C)nn(C)c2C)cc1F	10.1
COC(=O)CCNC(=O)c1c[nH]cc1-c1ccccc1OC	6.17
Cc1csc(C2(NC(=O)NCCN3CCOCC3)CCC2)n1	-0.746
CCCNC(=O)CN1CCCC1c1nc(Cc2ccc(F)cc2)no1 (centres undefined)	4.8
CCN(CC)CC1CCN(Cc2ncc(C(C)(C)C)o2)CC1	-7.22
CC(C)(C)NC(=O)c1cccc(CN2CCS(=O)(=O)CC2)c1	4.5
Cc1ccc(C(CNCc2nccn2C)N2CCOCC2)s1 (centres undefined)	-1.76
Cc1ccoc1CNCc1nnc2n1CCCC2C(F)(F)F (centres undefined)	13.9
O=C(NS(=O)(=O)c1ccccc1C(F)(F)F)c1cccc2c1OCCO2	5.56
Cc1nnc(NC(=O)c2cc(S(=O)(=O)N3CCSCC3)c[nH]2)s1	-7.01
COC(=O)CCN1CCC(C(=O)c2cc(F)ccc2F)CC1	-11.1
CCN(CC(=O)NC(C)C)C(=O)c1ccc(-c2ccsc2)nc1C	-0.908
CC(C)c1nc(CC(=O)N(C)Cc2ccc3c(c2)OCO3)cs1	-13.5
COc1ccc(CNC(=O)NCc2ccc(C)cc2)cn1	-5.63
CCN(CC(=O)N(C)C)C(=O)C(C)(C)c1ccc2c(c1)OCCO2	1.22
CSCC(=O)N(C)Cc1ccc(N(C)C)cc1	8.63
COc1cccc(CCNC(=O)CCS(=O)(=O)C2CCCC2)c1	2.2
CCn1c(=O)n(Cc2nc(C3CC3)no2)c2ccccc21	-43.2

Compound	cytotoxicity at 10 µM [%]
CCOc1cccc(CNC(C)c2ccc(-n3ccnc3)cc2)c1O (centres undefined)	-38.3
Cc1ccc(CNC(=O)Cn2c(=O)c3cccnc3n2C)cc1F	-2.83
CCC(Nc1nnnn1-c1ccccc1)C(=O)NCc1cccs1 (centres undefined)	-1.12
O=C1OCCN1CCCN1CCCC1c1ccc(O)cc1 (centres undefined)	-6.3
CCOCC(=O)Nc1cccnc1-n1ccnc1C	3.62
CC(C)CCN1CCN(C(=O)c2ccc(=O)[nH]n2)CC1	-6.96
Cc1cnn(CCNCc2nc(-c3ccsc3)oc2C)c1	-3.55
Cc1nc(C)n(Cc2cccc(NC(=O)NC(C)(CO)C3CC3)c2)n1 (centres undefined)	14.3
O=C1CCC(C(=O)Nc2cnn(-c3ccccc3Br)c2)N1 (centres undefined)	3.56
Cc1cnc(CN2CCN(c3ccnc(-c4ccccc4)n3)CC2)cn1	3.61
Cc1nnc(NC(=O)CN2CCCC(c3ccn[nH]3)C2)s1 (centres undefined)	-37.6
CCOc1ccc(C(C)NC(=O)N2CCC(C(N)=O)CC2)cc1OC (centres undefined)	-4.56
Clc1ccc(OCCN2CCN(CCn3cncn3)CC2)cc1	-17.4
COc1ncccc1CN1C[C@@H]2CN(c3ncccn3)C[C@@H]2C1	-5.11
CC(C)n1c2ccccc2c2c1cc(C(=O)N(C)C)n2C(=O)N(C)C	-95
CO[C@@H]1CC[C@H]2[C@H]1OCCN2C(=O)COc1ccc(C)cc1	-99
CCC1=N[C@@]2(CC[C@@H]3CN(C(=O)NCC4CCCCC4)C[C@@H]32)C(=O)N1	-70.2
COCCN(Cc1ccccc1Cl)c1nc(CCN)nc2ccccc12	12.9
Cc1cc(C2CCCCN2C(=O)CN2C(=O)OC(C)(C)C2=O)no1 (centres undefined)	3.35
Cc1cc(CC(C)Nc2nc(-c3cccnc3)nc3c2CNC3)[nH]n1 (centres undefined)	3.28
Cc1cc(C(=O)N2C[C@H](CO)C[C@H](CN3CCOCC3)C2)cnc1C	3.98
Cc1cc(NCC2CCS(=O)(=O)C2)n2nc(C)cc2n1 (centres undefined)	1.41

Compound	cytotoxicity at 10 µM [%]
CC1(Cc2ccc3c(c2)OCO3)CCCN(S(=O)(=O)N2CCOCC2)C1 (centres undefined)	-5.39
CCNC(=O)[C@@H]1C[C@H](N)CN1Cc1ccc(-c2ccccc2C#N)o1	-38.2
CCCc1nnc(N2CCC3(CCC(=O)N(C)C3)CC2)o1	3.96
c1ccc(CCN2CCCC(Cn3ccnc3)C2)cc1 (centres undefined)	1.43
Cc1cccc(CN2CCN(c3ncnc4[nH]cnc34)CC2CCO)n1 (centres undefined)	-3.09
Cc1cc(C(=O)N2C[C@H](C(C)C)[C@@H](N(C)C)C2)cs1	-0.421
CCCc1cc(C(=O)N2CCC3(CCCN(CCO)C3=O)C2)cs1 (centres undefined)	-144
Cc1nc(C(F)(F)F)nc(N2CCC3(CC2)CC(C(=O)O)N(C)C3)c1C (centres undefined)	-4.14
Cc1ocnc1C(=O)N1CCC2(CC1)c1nc[nH]c1CCN2CC(C)C	-11.4
CN1CC[C@H]2CN(C(=O)COCc3nc4cc(F)ccc4[nH]3)C[C@H]21	2.77
CC1(C)CN(C(=O)CC2CCC2)C[C@]1(C)O	-9.15
Cc1ccsc1CN1CCCC(CNC(=O)c2ccc(N)nc2)C1 (centres undefined)	-2.25
Cc1ccc(-c2cn[nH]c2C2CCCN(c3nccc(N)n3)C2)cc1 (centres undefined)	15.6
Cc1cc(C)n(NC(=O)c2ccccc2F)c(=O)c1	-13.2
CCN(CC)C1COc2c(cc(Br)c(C)c2C)C1=O (centres undefined)	0.331
Cc1cc(CN2CCCC2c2noc(C(C)C)n2)on1 (centres undefined)	-0.713
CN1CCN(C2CCN(CCCOc3ccc(F)cc3)CC2)C1=O	0.28
Cc1cc(CN2CCCC2c2c(C)nn(C)c2Cl)on1 (centres undefined)	-4.77
Cc1nc2ccnn2c(C)c1CCC(=O)N1CCN(CCO)CC1	-6.29
Cc1cccc(OCC(O)CN2CCC(Cn3cccn3)CC2)c1 (centres undefined)	-1.43
Cc1ccc(CN2CCCN(Cc3cscn3)CC2)cc1	-8.47
N#Cc1ccc(OCC(=O)N2CCCC(n3cccn3)C2)cc1 (centres undefined)	-2.83

Compound	cytotoxicity at 10 µM [%]
Cc1cnn(CC2CCCCN2C(=O)c2cccc3c2OCO3)c1 (centres undefined)	-4.89
O=C(CCc1ccc(F)cc1)NS(=O)(=O)c1ccc2c(c1)OCCCO2	4.4
CCc1ncc2c(n1)CN(Cc1nc(-c3ccccn3)no1)CC2	-20.9
COc1c(CNC2CCOc3ccccc32)c(C(C)C)nn1C (centres undefined)	-0.169
O=C(CN1CCC(N2CCNC2=O)CC1)NCC(F)(F)F	-3.35
Cc1cnn(CC(C)NCc2csc(-c3cnn(C)c3)n2)c1 (centres undefined)	5.32
c1ccc(C(OCCNC2CCc3ncnn3C2)c2ccccc2)cc1 (centres undefined)	-18.4
CCN(CC)C(=O)c1cc(C2CCCN2C)ccn1 (centres undefined)	-3.24
COCCN1CCOCC2(CCCN(Cc3cccc(F)c3)C2)C1 (centres undefined)	0.346
Cc1noc(C)c1CN1CC[C@H]2[C@H]1CCN2CC1CCOCC1	2
O=S(=O)(C1CC1)N1CC[C@@H](OCC2CC2)[C@@H]1Cc1ccncc1	10.9
CC(C)N1[C@H](Cn2cncn2)C[C@@H]2CN(Cc3ccsc3)CC[C@@H]21	-117
COc1ncccc1CN1C[C@@H]2OCCN(CCN(C)C)[C@@H]2C1	11.8
Cn1ncc2c1C(COCC1CC1)N(C(=O)c1ccncn1)CC2 (centres undefined)	-132
COc1ccccc1CNC(Cc1cccs1)c1nc(C)cs1 (centres undefined)	-6.12
O=C(c1ccncc1)N1C[C@@H]2CCN(c3cccnc3)C[C@@H]2C1	-71.5
CN1CCN(Cc2cccc(C#N)c2)Cc2cccnc21	-83.2
Cc1noc(C)c1CN1CCN(CC2CC2)c2ncccc2C1	5.56
COc1ccc(CN2CCc3ncnc(C4CC4)c3CC2)cc1	-148
CC1CCC(C(=O)N2CCC(n3cc(C4(O)CCCC4)nn3)CC2)CC1 (centres undefined)	9.08
CC1=C(C#N)C(=O)NC(=O)/C1=C\c1c(C)[nH]n(-c2ccc(C)cc2)c1=O	1.91
